# Experimental data from ChEMBL document CHEMBL4196238, “Synthesis and Antiviral Evaluation of Carbocyclic Nucleoside Analogs of Nucleoside Reverse Transcriptase Translocation Inhibitor MK-8591 (4'-Ethynyl-2-fluoro-2'-deoxyadenosine)” (J Med Chem, 2018).
# What was measured:
# [1] = tested on: Human immunodeficiency virus 1; assay: Antiviral activity against HIV1 infected in human PBMC incubated for 24 hrs in presence of 10% NHS by GFP based single cycle HIV replication assay; assay type: functional, organism-based; conditions: Human immunodeficiency virus 1, PBMC
# Outline: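 Human PBMCs infected with wild-type HIV-1 were tested in a single-cycle HIV replication assay containing 10% normal human serum (NHS), and IC50 values were determined.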
# [2] = Cytotoxicity in human MT4 cells expressing GFP assessed as reduction in cell viability incubated for 48 hrs by cell-titer-Glo luminescent cell viability assay; assay type: cell-based
# Outline: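 CC50 values were determined in the MT4 cell line under 10% NHS conditions.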
# [3] = AUC (0 to infinity) in Sprague-Dawley rat at 1 mg/kg, iv; assay type: ADME, organism-based; parameters: dose 1 mg/kg, time infinity, route intravenous; conditions: in vivo
# Outline: (§1)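 Male Sprague–Dawley rats were dosed intravenously at 1 mg/kg or orally at 2 mg/kg, and pharmacokinetic parameters were derived from plasma data for each route.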
# [4] = Clearance in Sprague-Dawley rat at 1 mg/kg, iv; assay type: ADME, organism-based; conditions: in vivo; outline: as §1
# [5] = Oral bioavailability in Sprague-Dawley rat at 2 mg/kg; assay type: ADME, organism-based; conditions: in vivo; outline: as §1
# [6] = AUC (0 to infinity) in Sprague-Dawley rat at 2 mg/kg, po; assay type: ADME, organism-based; parameters: dose 2 mg/kg, time infinity, route oral; conditions: in vivo; outline: as §1
# [7] = Half life in Sprague-Dawley rat at 1 mg/kg, iv; assay type: ADME, organism-based; conditions: in vivo; outline: as §1
# [8] = Half life in human CD4+ CEM cells at 0.1 to 10 uM by HPLC method; assay type: ADME, cell-based, CCRF-CEM
# [9] = molecular target: Human immunodeficiency virus type 1 reverse transcriptase (Human immunodeficiency virus 1, UniProt Q72547); assay: Inhibition of full-length wild-type HIV1 reverse transcriptase expressed in Escherichia coli BL21(DE3) pre-incubated for 30 mins before addition of template/primer substrate and measured after 90 mins
# [10] = AUC (0 to infinity) in Sprague-Dawley rat at 5 mg/kg, po; assay type: ADME, organism-based; parameters: dose 5 mg/kg, time infinity, route oral; conditions: in vivo
# [11] = Oral bioavailability in Sprague-Dawley rat at 5 mg/kg; assay type: ADME, organism-based; conditions: in vivo
SMILES,IC50 [1] [µM],CC50 at 48 h [2] [µM],IC50 [9] [µM],further results
C#C[C@@]1(CO[P@@](=O)(N[C@@H](C)C(=O)OC(C)C)Oc2ccccc2)C[C@H](n2cnc3c(OCC)nc(N)nc32)C[C@H]1O,0.382,> 4.2,–,–
C#C[C@@]1(CO)C[C@H](n2cnc3c(=O)[nH]c(N)nc32)C[C@H]1O,> 2.1,> 42,–,–
C#C[C@]1(CO[P@@](=O)(N[C@@H](C)C(=O)OC(C)C)Oc2ccccc2)C[C@@H](n2cnc3c(OCC)nc(N)nc32)C[C@@H]1O,0.003,> 42,–,–
C#C[C@]1(COP(=O)(O)OP(=O)(O)OP(=O)(O)O)O[C@@H](n2cnc3c(N)nc(F)nc32)C[C@@H]1O,–,–,–,half-life at up to 10 µM [8]: > 120 h
N#CC1(CO)CC(n2cnc3c(N)nc(F)nc32)CC1O (racemic),> 2.1,> 42,–,–
C#CC1(COP(=O)(O)OP(=O)(O)OP(=O)(O)O)CC(n2cc(C)c(=O)[nH]c2=O)CC1O (racemic),–,–,0.114,–
C#CC1(COP(=O)(O)OP(=O)(O)OP(=O)(O)O)CC(n2cnc3c(N)nc(Cl)nc32)CC1O (racemic),–,–,20.2,–
N#CC1(CO)CC(n2cnc3c(=O)[nH]c(N)nc32)CC1O (racemic),1.15,> 42,–,–
Cc1cn(C2CC(O)C(C#N)(COP(=O)(O)OP(=O)(O)OP(=O)(O)O)C2)c(=O)[nH]c1=O (racemic),–,–,0.523,–
C#CC1(COP(=O)(O)OP(=O)(O)OP(=O)(O)O)CC(n2cnc3c(N)nc(F)nc32)CC1O (racemic),–,–,3.46,–
N#CC1(COP(=O)(O)OP(=O)(O)OP(=O)(O)O)CC(n2cnc3c(=O)[nH]c(N)nc32)CC1O (racemic),–,–,0.444,–
C#CC1(COP(=O)(O)OP(=O)(O)OP(=O)(O)O)CC(n2cnc3c(=O)[nH]c(N)nc32)CC1O (racemic),–,–,0.324,–
C#C[C@]1(CO)O[C@@H](n2cnc3c(N)nc(F)nc32)C[C@@H]1O [ISLATRAVIR],0.00021,> 4.2,–,AUC(0-inf) [10]: 5 µM·h; AUC(0-inf) [3]: 0.78 µM·h; clearance [4]: 72 mL/min/kg; half-life [7]: 0.7 h; bioavailability [11]: > 100%
Nc1ccn([C@@H]2CS[C@H](COP(=O)(O)OP(=O)(O)OP(=O)(O)O)O2)c(=O)n1 [LAMIVUDINE TRIPHOSPHATE],–,–,0.015,–
Nc1ccn([C@@H]2CS[C@H](CO)O2)c(=O)n1 [LAMIVUDINE],0.171,> 42,–,–

# Continued, in another order:
IC50 [1] [µM],SMILES,CC50 at 48 h [2] [µM],IC50 [9] [µM],further results
0.024,C#C[C@]1(CO)C[C@@H](n2cnc3c(=O)[nH]c(N)nc32)C[C@@H]1O,> 42,–,AUC(0-inf) [3]: 1.82 µM·h; clearance [4]: 32.4 mL/min/kg; bioavailability [5]: 91%; AUC(0-inf) [6]: 3.3 µM·h; half-life [7]: 9.8 h
> 2.1,Cc1cn(C2CC(O)C(C#N)(CO)C2)c(=O)[nH]c1=O (racemic),> 42,–,–
0.033,C#CC1(CO)CC(n2cnc3c(=O)[nH]c(N)nc32)CC1O (racemic),> 42,–,–
> 2.1,C#CC1(CO)CC(n2cc(C)c(=O)[nH]c2=O)CC1O (racemic),> 42,–,–
0.232,C#CC1(CO)CC(n2cnc3c(N)nc(Cl)nc32)CC1O (racemic),> 42,–,–
0.201,C#CC1(CO)CC(n2cnc3c(N)nc(F)nc32)CC1O (racemic),> 42,–,–
